# Results from ChEMBL document CHEMBL4665753, “Ecdysteroid Derivatives that Reverse P-Glycoprotein-Mediated Drug Resistance” (J Nat Prod, 2020).
# Active and inactive are the calls of the source. No cut-off for these calls is given here.
# What was measured:
# Homo sapiens [1] = species on record: Homo sapiens; assay: Stimulation of P-gp ATPase activity (unknown origin) assessed as increase in ATP consumption at 10 uM relative to control; details: filed as activator
# Method in brief: (§1)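 Luminescent P-gp-Glo assay on recombinant human P-gp in a membrane fraction (25 μg), with sodium orthovanadate (100 μM) as ATPase inhibitor. Reactions were started with 10 mM MgATP and stopped after 40 min with luciferase detection reagent; luminescence was read 60 min later. ATP consumption appears as lost luminescence. Activity is given as fold change versus untreated control, mean of three independent experiments.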
# [2] = Cytotoxicity against human peripheral blood lymphocytes assessed as cell growth inhibition after 72 hrs in presence of PHA by MTT assay; assay type: functional; details: Lymphocyte
# Method in brief: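 Lymphocytes from healthy-donor buffy coats were isolated by density-gradient centrifugation and incubated overnight in RPMI-1640 with 10% FBS. Nonadherent cells were reseeded at 5 × 10^5 cells/mL in medium with 2.5 μg/mL PHA so they would proliferate, then exposed to a range of compound concentrations for 72 h. Viability was read by MTT at 560 nm. GI50 was taken as 50% proliferation inhibition.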
# CEM/VLB100 = assay: Synergistic antiproliferative activity against human CEM/VLB100 cells assessed as reduction in cell viability at 1:10 test compound to vinblastine after 48 hrs by MTT assay
# [3] = molecular target: ATP-dependent translocase ABCB1 (Homo sapiens, UniProt P08183); assay: Inhibition of ABCB1 in human […] cells after 2 hrs by Hoechst dye based flow cytometric analysis; assay type: cell-based
# Sequence of ATP-dependent translocase ABCB1 (P08183 whole entry): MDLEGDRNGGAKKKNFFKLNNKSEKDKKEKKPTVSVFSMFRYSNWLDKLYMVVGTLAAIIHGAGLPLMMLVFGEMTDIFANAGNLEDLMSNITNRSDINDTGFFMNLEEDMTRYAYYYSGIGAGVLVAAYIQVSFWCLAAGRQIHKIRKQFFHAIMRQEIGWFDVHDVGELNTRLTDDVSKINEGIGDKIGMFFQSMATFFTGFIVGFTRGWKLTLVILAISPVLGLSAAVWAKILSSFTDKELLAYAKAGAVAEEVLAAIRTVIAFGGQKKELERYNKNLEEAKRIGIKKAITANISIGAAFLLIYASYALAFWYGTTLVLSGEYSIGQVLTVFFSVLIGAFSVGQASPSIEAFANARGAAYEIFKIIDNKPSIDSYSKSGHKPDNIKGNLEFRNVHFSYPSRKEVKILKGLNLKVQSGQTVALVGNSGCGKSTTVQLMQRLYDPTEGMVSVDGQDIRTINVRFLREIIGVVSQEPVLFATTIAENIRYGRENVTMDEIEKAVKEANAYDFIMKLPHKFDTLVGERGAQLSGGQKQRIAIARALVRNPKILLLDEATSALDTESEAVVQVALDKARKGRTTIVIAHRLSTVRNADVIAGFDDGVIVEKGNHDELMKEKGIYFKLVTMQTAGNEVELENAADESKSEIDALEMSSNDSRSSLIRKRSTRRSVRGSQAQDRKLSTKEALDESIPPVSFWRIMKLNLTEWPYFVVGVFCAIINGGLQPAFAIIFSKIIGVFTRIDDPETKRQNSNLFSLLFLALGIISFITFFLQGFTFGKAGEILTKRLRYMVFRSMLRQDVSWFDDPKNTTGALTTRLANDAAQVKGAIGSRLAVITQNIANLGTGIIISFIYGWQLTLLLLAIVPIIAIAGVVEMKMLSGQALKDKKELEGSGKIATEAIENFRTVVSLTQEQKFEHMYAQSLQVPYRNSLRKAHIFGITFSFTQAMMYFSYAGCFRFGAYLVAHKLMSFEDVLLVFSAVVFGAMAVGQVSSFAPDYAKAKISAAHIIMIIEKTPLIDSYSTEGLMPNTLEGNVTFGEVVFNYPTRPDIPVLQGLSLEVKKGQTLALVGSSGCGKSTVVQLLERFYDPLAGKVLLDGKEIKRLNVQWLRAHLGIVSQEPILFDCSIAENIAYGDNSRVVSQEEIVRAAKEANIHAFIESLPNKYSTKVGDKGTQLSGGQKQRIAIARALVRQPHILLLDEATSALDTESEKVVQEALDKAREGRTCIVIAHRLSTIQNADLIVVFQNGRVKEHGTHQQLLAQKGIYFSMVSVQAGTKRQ
# Method in brief: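 Medulloblastoma DAOY cells were treated with compounds at 10 μM for 2 h. Cells (10^6/mL) were stained with 5 μg/mL Hoechst 33342 in αMEM with 2% FBS for 90 min at 37 °C, then with 2 μg/mL propidium iodide at 4 °C for 10 min. Side-population cells were gated on PI-negative events on a Hoechst red vs blue plot under UV excitation, acquiring at least 30 000 live events.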
# [4] = Cytotoxicity against human peripheral blood lymphocytes assessed as cell growth inhibition after 72 hrs by MTT assay; assay type: functional; details: Lymphocyte
# Method in brief: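 Resting, non-PHA-stimulated lymphocytes from healthy-donor buffy coats were isolated by density-gradient centrifugation and incubated overnight in RPMI-1640 with 10% FBS. Nonadherent cells were then seeded at 5 × 10^5 cells/mL with a range of compound concentrations for 72 h. Viability was read by MTT at 560 nm. GI50 was taken as 50% proliferation inhibition from log concentration plots.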
# Homo sapiens [5] = species on record: Homo sapiens; assay: Stimulation of P-gp ATPase activity (unknown origin) assessed as increase in ATP consumption at 1 uM relative to control; details: filed as activator; method in brief: as §1
fold change (FC) (Homo sapiens [1]),inhibition (INH) [3],fold change (FC) (Homo sapiens [5]),Compound,GI50 [2] [µM],Activity (CEM/VLB100),GI50 [4] [µM]
4,,,COc1ccc(CCN(C)CCCC(C#N)(c2ccc(OC)c(OC)c2)C(C)C)cc1OC (stereo unspecified),,,
4,Active,,CC(C)(O)CC[C@@H](OC(=O)c1ccccc1)[C@](C)(O)[C@H]1CC[C@@]2(O)C3=CC(=O)[C@@H]4C[C@@H](OC(=O)c5ccccc5)[C@@H](OC(=O)c5ccccc5)C[C@]4(C)[C@H]3CC[C@]12C,19.9,Active,> 100
,Active,6,CC(C)(O)CC[C@H]1OC2(CCCCC2)O[C@]1(C)[C@H]1CC[C@@]2(O)C3=CC(=O)[C@@H]4C[C@H]5OC6(CCCCC6)O[C@H]5C[C@]4(C)[C@H]3CC[C@]12C,42.8,Active,61.7
